Data from ChEMBL document CHEMBL1134480, “Antiplasmodial activity and cytotoxicity of bis-, tris-, and tetraquinolines with linear or cyclic amino linkers” (J Med Chem, 2001).

Columns and labels:
MRC5 [1] = assay: Cytotoxicity against MRC-5 cells at concentration 1 uM; type: functional; settings: Homo sapiens
How it was run: (§1)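 MRC-5 human embryonic lung diploid cells were seeded at 5000 per well. After 24 h the cells were washed and exposed to 2-fold drug dilutions in RPMI + 5% FCS, with final DMSO below 0.5%. Incubation was 7 days at 37 °C in 5% CO2. Viability was read by MTT absorbance at 540 nm.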

MRC5 [2] = assay: Cytotoxicity against MRC-5 cells at concentration 32 uM; type: functional; settings: Homo sapiens; how it was run: as §1
MRC5 [3] = assay: Cytotoxicity against MRC-5 cells at concentration 0.5 uM; type: functional; settings: Homo sapiens; how it was run: as §1
MRC5 [4] = assay: Cytotoxicity against MRC-5 cells at concentration 8 uM; type: functional; settings: Homo sapiens; how it was run: as §1
Mus musculus [5] = organism: Mus musculus; assay: In vitro cytotoxic activity against mouse peritoneal macrophages at a concentration 8 uM; Non-toxic; type: functional
[6] = In vitro cytotoxic activity against mouse peritoneal macrophages at concentration 32 uM; Toxic; type: toxicity
Mus musculus [7] = organism: Mus musculus; assay: In vitro cytotoxic activity against mouse peritoneal macrophages at a concentration 2 uM; Non-toxic; type: functional
Plasmodium falciparum [8] = assay: In vitro growth inhibition of Plasmodium falciparum FcB1R; type: functional, organism-based
How it was run: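 Asynchronous P. falciparum cultures were grown in human erythrocytes at 0.5% parasitemia and 1% hematocrit. They were exposed to serial drug dilutions, with DMSO ≤0.1%, for 24 h at 37 °C before adding 0.5 µCi [3H]hypoxanthine per well. Inhibition was measured as incorporated radioactivity versus drug-free controls on the same plate. IC50 came from concentration–response curves, reported as mean ± SD of three independent experiments; FcB1R used several experiments.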

[9] = In vitro cytotoxicity against mouse peritoneal macrophages at concentration 32 uM; Toxic; type: toxicity
[10] = In vitro cytotoxicity against mouse peritoneal macrophages at concentration 8 uM; Toxic; type: toxicity
[11] = In vitro cytotoxic activity against mouse peritoneal macrophages at a concentration 32 uM; Toxic; type: toxicity
[12] = In vitro cytotoxic activity against mouse peritoneal macrophages at a concentration 8 uM; Toxic; type: toxicity
Plasmodium falciparum [13] = assay: (§2) In vitro growth inhibition of Plasmodium falciparum W2; type: functional, organism-based
How it was run: (§3)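 Asynchronous P. falciparum cultures in human erythrocytes (0.5% parasitemia, 1% final hematocrit) exposed to serially diluted drug for 24 h at 37 °C, then pulsed with 0.5 µCi [³H]hypoxanthine per well. Inhibition from incorporated radioactivity versus drug-free control on the same plate; IC50 from concentration-response curve; mean ± SD of three independent experiments. DMSO ≤0.1% final.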

Plasmodium falciparum [14] = assay: In vitro growth inhibition of Plasmodium falciparum D6; type: functional, organism-based; how it was run: as §3
Plasmodium falciparum [15] = assay: (§4) In vitro growth inhibition of Plasmodium falciparum F32; type: functional, organism-based; how it was run: as §3
[16] = Inhibition of haem polymerization
How it was run: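 Insoluble FcB1R trophozoite material (~4 × 10^7 parasites) was mixed with 0.3 mM bovine haematin in 60 mM sodium acetate, pH 5, plus drug at varied concentrations and 1% DMSO, then incubated 4 h at 37 °C. The washed pellet was treated with SDS, and polymerized haem was dissolved in NaOH and read at 404 nm. Values were corrected for endogenous haemozoin to give IC50. Data are the mean of two independent experiments, each run in duplicate.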

Plasmodium falciparum [17] = assay: as §2; type: functional, organism-based; remark: listed apart in the source
Plasmodium falciparum [18] = assay: as §4; type: functional, organism-based; remark: listed apart in the source

| Structure (SMILES) | cytotoxicity at 1 µM (MRC5 [1]) | cytotoxicity at 32 µM (MRC5 [2]) | cytotoxicity at 0.5 µM (MRC5 [3]) | cytotoxicity at 8 µM (MRC5 [4]) | Cytotoxicity (Mus musculus [5]) | Cytotoxicity [6] | Cytotoxicity (Mus musculus [7]) | IC50 (Plasmodium falciparum [8]) | Cytotoxicity [9] | Cytotoxicity [10] | Cytotoxicity [11] | Cytotoxicity [12] | IC50 (Plasmodium falciparum [13]) | IC50 (Plasmodium falciparum [14]) | IC50 (Plasmodium falciparum [15]) | IC50 [16] | IC50 (Plasmodium falciparum [17]) | IC50 (Plasmodium falciparum [18]) |
| --- | --- | --- | --- | --- | --- | --- | --- | --- | --- | --- | --- | --- | --- | --- | --- | --- | --- | --- |
| Clc1ccc2c(N3CCCNCCN(c4ccnc5cc(Cl)ccc45)CCCNCC3)ccnc2c1 | 0% | 98% | 0% | 0% | Not toxic | Toxic | Not toxic | > 1000 nM | – | – | – | – | – | – | – | – | – | – |
| Clc1ccc2c(NCCCCNCCCNc3ccnc4cc(Cl)ccc34)ccnc2c1 | 0% | 100% | 0% | 100% | – | – | Not toxic | 57 nM | Toxic | Toxic | – | – | – | – | – | – | – | – |
| O=C(CCN1CCCCC1)N1CCN(c2ccnc3cc(Cl)ccc23)CCN(c2ccnc3cc(Cl)ccc23)CC1 | 0% | 91% | 0% | 87% | – | – | Not toxic | 38.6 nM | – | – | Toxic | Toxic | 50.2 nM | 18.9 nM | 16.1 nM | – | – | – |
| Clc1ccc2c(N3CCNCCN(c4ccnc5cc(Cl)ccc45)CC3)ccnc2c1 | 0% | 0% | 0% | 0% | Not toxic | – | Not toxic | – | – | – | – | – | – | 74.5 nM | – | 170000 nM | 170 nM | 64.6 nM |
